Experimental data reported in ChEMBL document CHEMBL3232859, “Absolute configuration of (13R)- and (13S)-labdane diterpenes coexisting in Ageratina jocotepecana” (2014).
Values after ≈ are worked out from the molar mass of the structure shown. Active and inactive are the calls of the source. No cut-off for these calls is given here.

Assays:
Escherichia coli = test: Antibacterial activity against Escherichia coli assessed as growth inhibition at 0.01 mg/uL after 18 hrs by agar diffusion method; type: functional, organism-based
How it was run: (§1)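 Single-concentration agar diffusion screen: 6 μL aliquots of ethanolic solutions of pure compounds (0.01 mg/μL) deposited on solidified agar; inhibition zone diameter measured after 18 h incubation at 37 °C.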

Klebsiella pneumoniae = test: Antibacterial activity against Klebsiella pneumoniae assessed as growth inhibition at 0.01 mg/uL after 18 hrs by agar diffusion method; type: functional, organism-based; how it was run: as §1
Bacillus subtilis = test: Antibacterial activity against Bacillus subtilis assessed as growth inhibition after 18 hrs by agar diffusion method; type: functional
How it was run: (§2)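 MIC by agar diffusion: ethanolic solutions, starting at a maximum of 0.01 mg/μL with successive 2-fold dilutions; 6 μL aliquots deposited on solidified agar; inhibition zone diameter read after 18 h incubation at 37 °C. Cefotaxime positive control, EtOH negative control.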

Staphylococcus aureus = test: Antibacterial activity against Staphylococcus aureus assessed as growth inhibition after 18 hrs by agar diffusion method; type: functional; how it was run: as §2

C[C@H](CC[C@@H]1[C@@]2(C)CCCC(C)(C)[C@@H]2CC[C@@]1(C)O)CC(=O)O
growth inhibition (GI) (Escherichia coli): inactive | growth inhibition (GI) (Klebsiella pneumoniae): inactive | MIC (Bacillus subtilis): 1560 µg/mL (≈ 4.81 mM) | MIC (Staphylococcus aureus): 2340 µg/mL (≈ 7.21 mM)

CO/N=C(\C(=O)N[C@@H]1C(=O)N2C(C(=O)O)=C(COC(C)=O)CS[C@H]12)c1csc(N)n1 [CEFOTAXIME]
MIC (Bacillus subtilis): 12500 µg/mL (≈ 27.4 mM) | MIC (Staphylococcus aureus): 130 µg/mL (≈ 0.285 mM)

CC1=CC[C@H]2C(C)(C)CCC[C@]2(C)[C@H]1CC[C@H](C)CC(=O)O
growth inhibition (GI) (Escherichia coli): inactive | growth inhibition (GI) (Klebsiella pneumoniae): inactive | MIC (Bacillus subtilis): 150 µg/mL (≈ 0.489 mM) | MIC (Staphylococcus aureus): 780 µg/mL (≈ 2.54 mM)

CC1=CC[C@H]2C(C)(C)CCC[C@]2(C)[C@H]1CC/C(C)=C\C(=O)O
growth inhibition (GI) (Escherichia coli): inactive | growth inhibition (GI) (Klebsiella pneumoniae): inactive | MIC (Bacillus subtilis): 1000 µg/mL (≈ 3.28 mM) | MIC (Staphylococcus aureus): 10000 µg/mL (≈ 32.8 mM)
